# Laboratory results: ChEMBL document CHEMBL1772967 (J Med Chem, 2011)
# Calls of active or inactive are those of the source. No cut-off for these calls is given here.
# What was measured:
# [1] = Binding affinity to 10 uM of human alpha-1-acid glycoprotein in at 5 uM after 6 hrs by equilibrium dialysis method; format: ADME; conditions: isolated protein
# How it was run: (§1)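 [14C]-labelled plus unlabelled drug added to human AAG at 0.5, 1 or 5 mg/mL to give 5, 25 or 75 μM drug. Dialysed against 0.133 M isotonic phosphate buffer, 6 h, 37 °C, 5% CO2. Scintillation counting of both sides gives % free (buffer/protein side ×100) and % bound. High-affinity KD from a two-site fit of bound vs free, Bmax1 fixed at the AAG concentration.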
# [2] = Binding affinity human alpha-1-acid glycoprotein in after 6 hrs by equilibrium dialysis method; format: ADME; how it was run: as §1
# [3] = molecular target: Sonic hedgehog protein (Homo sapiens) (UniProt Q15465); test: Inhibition of human SHH pathway in mouse S12 cells assessed as GLI-mediated transcriptional activity after 48 hrs by luciferase reporter gene assay in presence of 1 mg/mL human alpha-1-acid glycoprotein; format: cell-based
# Sequence of Sonic hedgehog protein (Homo sapiens) (Q15465 24-197 limits assumed): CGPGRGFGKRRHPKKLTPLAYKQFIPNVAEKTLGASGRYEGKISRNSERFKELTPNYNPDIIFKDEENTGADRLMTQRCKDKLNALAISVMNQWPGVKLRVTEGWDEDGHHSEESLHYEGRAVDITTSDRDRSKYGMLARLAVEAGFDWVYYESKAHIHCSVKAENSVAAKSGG
# How it was run: (§2)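 Mouse C3H10T1/2-derived S12 cells carrying a stably integrated GLI-luciferase reporter. Grown in high-glucose DMEM with 10% FBS, replated, then switched to 0.5% FBS to induce cilia. Shh, human AAG (0, 0.5, 1 or 5 mg/mL) and compound added. Luciferase (Dual-Glo) read after 48 h. Mean of four experiments ±SD.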
# [4] = molecular target: Sonic hedgehog protein (Homo sapiens) (UniProt Q15465); test: Inhibition of human SHH pathway in mouse S12 cells assessed as GLI-mediated transcriptional activity at 3 uM after 48 hrs by luciferase reporter gene assay in presence of 5 mg/mL human alpha-1-acid glycoprotein; format: cell-based; how it was run: as §2
# [5] = Binding affinity to human alpha-1-acid glycoprotein at 37 degC by surface plasmon resonance assay; format: ADME
# How it was run: (§3)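 Cross-serial dilutions, top 250 μM. Reference-subtracted, solvent-corrected, double-referenced responses at the end of association plotted against concentration and fitted to single- or two-site equilibrium models.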
# [6] = Binding affinity to rat alpha-1-acid glycoprotein at 250 uM at 37 degC by surface plasmon resonance assay; format: ADME; how it was run: as §3
# [7] = molecular target: T1, Albumin (Rattus norvegicus, UniProt P02770); test: Binding affinity to rat serum albumin at 37 degC by surface plasmon resonance assay
# T1 sequence (P02770 whole entry): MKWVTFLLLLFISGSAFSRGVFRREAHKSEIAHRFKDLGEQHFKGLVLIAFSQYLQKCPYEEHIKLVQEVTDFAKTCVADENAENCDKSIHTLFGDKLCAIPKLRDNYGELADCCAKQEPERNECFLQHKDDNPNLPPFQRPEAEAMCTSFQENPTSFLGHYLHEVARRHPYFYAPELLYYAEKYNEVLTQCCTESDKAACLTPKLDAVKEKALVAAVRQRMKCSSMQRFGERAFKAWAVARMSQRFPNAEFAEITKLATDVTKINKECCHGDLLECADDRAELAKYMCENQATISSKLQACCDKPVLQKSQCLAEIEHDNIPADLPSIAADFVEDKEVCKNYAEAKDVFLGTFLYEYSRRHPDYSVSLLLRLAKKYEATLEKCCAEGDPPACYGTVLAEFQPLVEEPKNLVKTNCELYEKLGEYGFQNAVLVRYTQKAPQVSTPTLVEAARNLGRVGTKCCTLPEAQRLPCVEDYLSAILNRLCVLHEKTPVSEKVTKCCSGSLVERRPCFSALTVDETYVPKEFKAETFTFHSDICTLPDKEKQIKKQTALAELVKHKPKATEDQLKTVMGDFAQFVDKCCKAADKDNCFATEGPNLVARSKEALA
# [8] = Binding affinity to low-affinity site of human alpha-1-acid glycoprotein at 20 degC by surface plasmon resonance assay; format: ADME; how it was run: as §3
# [9] = molecular target: T1, Albumin; test: Binding affinity to high-affinity binding site of rat serum albumin at 20 degC by surface plasmon resonance assay
# [10] = molecular target: T1, Albumin; test: Binding affinity to low-affinity binding site of rat serum albumin at 20 degC by surface plasmon resonance assay
# [11] = Binding affinity to human alpha-1-acid glycoprotein at 20 degC by isothermal titration calorimetry analysis; format: ADME
# How it was run: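 ITC at 20 °C. Human (300 μM) or rat (100 μM) AAG dialysed overnight at 4 °C into 50 mM HEPES pH 7.2, 150 mM NaCl, 0.005% Tween-20, 5% DMSO. Heats corrected with buffer controls and fitted to a one-site model.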
# [12] = Binding affinity to high-affinity site of human alpha-1-acid glycoprotein at 20 degC by surface plasmon resonance assay; format: ADME; how it was run: as §3
# [13] = Binding affinity to […] uM of human alpha-1-acid glycoprotein in at 5 uM after 6 hrs by equilibrium dialysis method; format: ADME; conditions: isolated protein
# [14] = Binding affinity to 100 uM of human alpha-1-acid glycoprotein in at 5 uM after 6 hrs by equilibrium dialysis method; format: ADME; conditions: isolated protein; how it was run: as §1
# [15] = Binding affinity to 10 uM of human alpha-1-acid glycoprotein in at 25 uM after 6 hrs by equilibrium dialysis method; format: ADME; conditions: isolated protein; how it was run: as §1
# [16] = Binding affinity to […] uM of human alpha-1-acid glycoprotein in at 25 uM after 6 hrs by equilibrium dialysis method; format: ADME; conditions: isolated protein
# [17] = Binding affinity to 100 uM of human alpha-1-acid glycoprotein in at 25 uM after 6 hrs by equilibrium dialysis method; format: ADME; conditions: isolated protein; how it was run: as §1
# [18] = Binding affinity to 10 uM of human alpha-1-acid glycoprotein in at 75 uM after 6 hrs by equilibrium dialysis method; format: ADME; conditions: isolated protein; how it was run: as §1
# [19] = Binding affinity to […] uM of human alpha-1-acid glycoprotein in at 75 uM after 6 hrs by equilibrium dialysis method; format: ADME; conditions: isolated protein
# [20] = Binding affinity to 100 uM of human alpha-1-acid glycoprotein in at 75 uM after 6 hrs by equilibrium dialysis method; format: ADME; conditions: isolated protein; how it was run: as §1
# [21] = molecular target: T2, Albumin (Homo sapiens, UniProt P02768); test: Binding affinity to human serum albumin at 500 uM at 37 degC by surface plasmon resonance assay; format: ADME; conditions: isolated protein
# T2 sequence (P02768 whole entry): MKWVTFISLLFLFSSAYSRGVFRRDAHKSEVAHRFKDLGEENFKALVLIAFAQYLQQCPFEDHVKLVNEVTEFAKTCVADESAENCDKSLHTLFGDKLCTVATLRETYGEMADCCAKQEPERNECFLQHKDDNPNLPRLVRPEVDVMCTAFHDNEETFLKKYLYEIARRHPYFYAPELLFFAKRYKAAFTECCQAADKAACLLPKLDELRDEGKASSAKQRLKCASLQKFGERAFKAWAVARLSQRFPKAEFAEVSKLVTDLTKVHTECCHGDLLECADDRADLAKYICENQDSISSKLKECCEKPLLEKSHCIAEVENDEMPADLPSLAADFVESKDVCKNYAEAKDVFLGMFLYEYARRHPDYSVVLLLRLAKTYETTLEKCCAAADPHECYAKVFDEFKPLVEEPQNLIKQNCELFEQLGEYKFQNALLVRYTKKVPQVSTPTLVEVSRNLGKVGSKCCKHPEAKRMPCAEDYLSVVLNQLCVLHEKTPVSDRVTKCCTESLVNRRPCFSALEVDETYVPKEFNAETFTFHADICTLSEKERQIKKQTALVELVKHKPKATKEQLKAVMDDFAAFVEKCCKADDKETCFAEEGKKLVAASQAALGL
# [22] = molecular target: T1, Albumin; test: Binding affinity to rat serum albumin at 500 uM at 37 degC by surface plasmon resonance assay; format: ADME; conditions: isolated protein
# [23] = Binding affinity to high-affinity binding site of rat alpha-1-acid glycoprotein at 20 degC by surface plasmon resonance assay; format: ADME; how it was run: as §3
# [24] = Binding affinity to low-affinity binding site of rat alpha-1-acid glycoprotein at 20 degC by surface plasmon resonance assay; format: ADME; how it was run: as §3
# [25] = molecular target: T2, Albumin; test: Binding affinity to human serum albumin at 500 uM at 20 degC by surface plasmon resonance assay; format: ADME; conditions: isolated protein
# [26] = molecular target: T1, Albumin; test: Binding affinity to rat serum albumin at 500 uM at 20 degC by surface plasmon resonance assay; format: ADME; conditions: isolated protein
# [27] = Binding affinity to human alpha-1-acid glycoprotein at 25 degC; format: ADME
# [28] = Binding affinity to human alpha-1-acid glycoprotein at 500 uM at 37 degC by surface plasmon resonance assay; format: ADME
# How it was run: (§4)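 Compounds were diluted from 10 mM DMSO stocks into 50 mM Hepes pH 7.2, 150 mM NaCl, 0.005% Tween-20, 5% DMSO, in cross-serial dilutions. Responses at the end of association were double-referenced, solvent-corrected and fit to single- or two-site equilibrium models for KD.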
# [29] = Binding affinity to rat alpha-1-acid glycoprotein at 500 uM at 37 degC by surface plasmon resonance assay; format: ADME; how it was run: as §4
# [30] = Binding affinity to human alpha-1-acid glycoprotein at 500 uM at 20 degC by surface plasmon resonance assay; format: ADME; how it was run: as §4
# [31] = Binding affinity to rat alpha-1-acid glycoprotein at 500 uM at 20 degC by surface plasmon resonance assay; format: ADME; how it was run: as §4
smiles,measurement,setting,value
CS(=O)(=O)c1ccc(C(=O)Nc2ccc(Cl)c(-c3ccccn3)c2)c(Cl)c1 [VISMODEGIB],Activity,[1],96.5%
same,Kd,[2],1.5 µM
same,inhibition,[3],Active
same,inhibition,[4],inactive
same,Kd,[5],13 µM
same,Activity,[6],Not Active
same,Kd,[7],140 µM
same,Kd,[8],139 µM
same,Kd,[9],171 µM
same,Kd,[10],5.8 µM
same,Kd,[11],1.1 µM
same,Kd,[12],3.7 µM
same,Activity,[13],98.3%
same,Activity,[14],98.8%
same,Activity,[15],70.4%
same,Activity,[16],88.9%
same,Activity,[17],98.7%
same,Activity,[18],41.1%
same,Activity,[19],60%
same,Activity,[20],98.3%
C=CC1=C(C)/C(=C/C2=NC(=C\c3[nH]c(/C=C4\NC(=O)C(C)=C4C=C)c(C)c3CCC(=O)O)/C(CCC(=O)O)=C2C)NC1=O [BILIVERDIN],Activity,[21],Not Active
same,Activity,[22],Not Active
same,Kd,[8],219 µM
same,Kd,[23],71 µM
same,Kd,[24],1700 µM
same,Activity,[25],Not Active
same,Activity,[26],Not Active
same,Kd,[27],8.3 µM
same,Kd,[11],7 µM
same,Kd,[12],15.3 µM
CC(=O)CC(c1ccccc1)c1c(O)c2ccccc2oc1=O (centres undefined) [WARFARIN],Activity,[28],Not Active
same,Activity,[29],Not Active
same,Activity,[30],Not Active
same,Activity,[31],Not Active
